Columns and labels:
Assay type in all cases: functional
OVCAR-4 = test: Cytotoxicity against human OVCAR4 cells assessed as cell growth at 50 uM by SRB assay; conditions: read-out: Activity
TK-10 [1] = test: Cytotoxicity against human TK10 cells assessed as cell growth at 50 uM by SRB assay; conditions: read-out: Activity
PC-3 = test: Cytotoxicity against human PC3 cells assessed as cell growth at 50 uM by SRB assay; conditions: read-out: Activity
[2] = Cytotoxicity against human Hs578T cells assessed as cell growth at 50 uM by SRB assay; conditions: Hs-578T, read-out: Activity
In short: (§1)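 Measured in the NCI-60 human tumour cell line panel using five-dose testing. Growth was recorded at each dose for each cell line, and a GI50 was derived for each line.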

MDA-MB-468 = test: Cytotoxicity against human MDA-MB-468 cells assessed as cell growth at 50 uM by SRB assay; conditions: read-out: Activity
NCI-H226 = test: Cytotoxicity against human NCI-H226 cells by SRB assay
In short: (§2)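 NCI-60 panel screen; 5-dose testing giving GI50 per cell line, plus a single 10 µM one-dose test. Method details not given beyond the NCI screen.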

KM12 [3] = test: Cytotoxicity against human KM12 cells by SRB assay; in short: as §2
SF-539 = test: Cytotoxicity against human SF539 cells by SRB assay; in short: as §2
M14 [4] = test: Cytotoxicity against human M14 cells by SRB assay; in short: as §2
UACC-62 = test: Cytotoxicity against human UACC62 cells by SRB assay; in short: as §2
RXF 393 [5] = test: Cytotoxicity against human RXF393 cells by SRB assay; in short: as §2
NCI-H460 = test: Cytotoxicity against human NCI-H460 cells assessed as cell growth at 0.005 uM by SRB assay; conditions: read-out: Activity
SW-620 [6] = test: Cytotoxicity against human SW620 cells assessed as cell growth at 0.005 uM by SRB assay; conditions: read-out: Activity
SNB-75 = test: Cytotoxicity against human SNB75 cells assessed as cell growth at 0.005 uM by SRB assay; conditions: read-out: Activity
LOX IMVI = test: Cytotoxicity against human LOXIMVI cells assessed as cell growth at 0.005 uM by SRB assay; conditions: read-out: Activity
M14 [7] = test: Cytotoxicity against human M14 cells assessed as cell growth at 0.005 uM by SRB assay; conditions: read-out: Activity
SK-MEL-2 = test: Cytotoxicity against human SK-MEL-2 cells assessed as cell growth at 0.005 uM by SRB assay; conditions: read-out: Activity
IGROV-1 = test: Cytotoxicity against human IGROV1 cells assessed as cell growth at 0.005 uM by SRB assay; conditions: read-out: Activity; in short: as §1
[8] = Cytotoxicity against human Hs578T cells assessed as cell growth at 0.005 uM by SRB assay; conditions: Hs-578T, read-out: Activity; in short: as §1
HOP-92 = test: Cytotoxicity against human HOP92 cells assessed as cell growth at 0.05 uM by SRB assay; conditions: read-out: Activity; in short: as §1
NCI-H23 [9] = test: Cytotoxicity against human NCI-H23 cells assessed as cell growth at 0.05 uM by SRB assay; conditions: read-out: Activity
HCT-116 = test: Cytotoxicity against human HCT116 cells assessed as cell growth at 0.05 uM by SRB assay; conditions: read-out: Activity; in short: as §1
SW-620 [10] = test: Cytotoxicity against human SW620 cells assessed as cell growth at 0.05 uM by SRB assay; conditions: read-out: Activity
SK-MEL-28 = test: Cytotoxicity against human SK-MEL-28 cells assessed as cell growth at 0.05 uM by SRB assay; conditions: read-out: Activity
SK-OV-3 [11] = test: Cytotoxicity against human SKOV3 cells assessed as cell growth at 0.05 uM by SRB assay; conditions: read-out: Activity
RXF 393 [12] = test: Cytotoxicity against human RXF393 cells assessed as cell growth at 0.05 uM by SRB assay; conditions: read-out: Activity
HL-60(TB) = test: Cytotoxicity against human HL-60(TB) cells assessed as cell growth at 0.5 uM by SRB assay; conditions: read-out: Activity; in short: as §1
NCI-H23 [13] = test: Cytotoxicity against human NCI-H23 cells assessed as cell growth at 0.5 uM by SRB assay; conditions: read-out: Activity
HCT-15 = test: Cytotoxicity against human HCT15 cells assessed as cell growth at 0.5 uM by SRB assay; conditions: read-out: Activity; in short: as §1
TK-10 [14] = test: Cytotoxicity against human TK10 cells assessed as cell growth at 0.5 uM by SRB assay; conditions: read-out: Activity
COLO 205 = test: Cytotoxicity against human COLO205 cells assessed as cell growth at 5 uM by SRB assay; conditions: read-out: Activity
KM12 [15] = test: Cytotoxicity against human KM12 cells assessed as cell growth at 5 uM by SRB assay; conditions: read-out: Activity
SW-620 [16] = test: Cytotoxicity against human SW620 cells assessed as cell growth at 5 uM by SRB assay; conditions: read-out: Activity
MDA-MB-435 = test: Cytotoxicity against human MDA-MB-435 cells assessed as cell growth at 5 uM by SRB assay; conditions: read-out: Activity
UACC-257 = test: Cytotoxicity against human UACC257 cells assessed as cell growth at 5 uM by SRB assay; conditions: read-out: Activity
OVCAR-8 = test: Cytotoxicity against human OVCAR8 cells assessed as cell growth at 5 uM by SRB assay; conditions: read-out: Activity
SK-OV-3 [17] = test: Cytotoxicity against human SKOV3 cells assessed as cell growth at 5 uM by SRB assay; conditions: read-out: Activity
CAKI-1 = test: Cytotoxicity against human Caki1 cells assessed as cell growth at 5 uM by SRB assay; conditions: read-out: Activity
MCF7 = test: Cytotoxicity against human MCF7 cells assessed as cell growth at 5 uM by SRB assay; conditions: read-out: Activity
BT-549 = test: Cytotoxicity against human BT549 cells assessed as cell growth at 5 uM by SRB assay; conditions: read-out: Activity
CCRF-CEM = test: Cytotoxicity against human CCRF-CEM cells assessed as cell growth at 50 uM by SRB assay; conditions: read-out: Activity
NCI-H322M = test: Cytotoxicity against human NCI-H322M cells assessed as cell growth at 50 uM by SRB assay; conditions: read-out: Activity
NCI-H522 = test: Cytotoxicity against human NCI-H522 cells assessed as cell growth at 50 uM by SRB assay; conditions: read-out: Activity
[18] = read-out: LC50 (the source's name)
[19] = read-out: pLC50 (the source's name) (converted)

COc1cc([C@@H]2c3cc4c(cc3[C@@H](NC(=O)CN3CCN(CCCCCCN5CCN(CC(=O)N[C@@H]6c7cc8c(cc7[C@@H](c7cc(OC)c(O)c(OC)c7)[C@H]7C(=O)OC[C@@H]76)OCO8)CC5)CC3)[C@H]3COC(=O)[C@H]23)OCO4)cc(OC)c1O
growth at 50 µM (OVCAR-4): 21%
growth at 50 µM (TK-10 [1]): 63%
growth at 50 µM (PC-3): 25%
growth at 50 µM [2]: 9%
growth at 50 µM (MDA-MB-468): -33%
GI50 (NCI-H226; read-out: GI50): 5.42 µM
CC50 (NCI-H226; [18]): > 50 µM
TGI (NCI-H226; read-out: TGI): 46.8 µM
GI50 (NCI-H226; read-out: pGI50 (converted)): 5.37 µM
CC50 (NCI-H226; [19]): > 50.1 µM
TGI (NCI-H226; read-out: pTGI (converted)): 46.8 µM
GI50 (KM12 [3]; read-out: GI50): 3.79 µM
CC50 (KM12 [3]; [18]): > 50 µM
TGI (KM12 [3]; read-out: TGI): > 50 µM
GI50 (KM12 [3]; read-out: pGI50 (converted)): 3.8 µM
CC50 (KM12 [3]; [19]): > 50.1 µM
TGI (KM12 [3]; read-out: pTGI (converted)): > 50.1 µM
GI50 (SF-539; read-out: GI50): 0.898 µM
CC50 (SF-539; [18]): > 50 µM
TGI (SF-539; read-out: TGI): 3.57 µM
GI50 (SF-539; read-out: pGI50 (converted)): 0.891 µM
CC50 (SF-539; [19]): > 50.1 µM
TGI (SF-539; read-out: pTGI (converted)): 3.55 µM
GI50 (M14 [4]; read-out: GI50): 2.31 µM
CC50 (M14 [4]; [18]): > 50 µM
TGI (M14 [4]; read-out: TGI): 22.1 µM
GI50 (M14 [4]; read-out: pGI50 (converted)): 2.29 µM
CC50 (M14 [4]; [19]): > 50.1 µM
TGI (M14 [4]; read-out: pTGI (converted)): 21.9 µM
GI50 (UACC-62; read-out: GI50): 1.55 µM
CC50 (UACC-62; [18]): > 50 µM
TGI (UACC-62; read-out: TGI): 35.7 µM
GI50 (UACC-62; read-out: pGI50 (converted)): 1.55 µM
CC50 (UACC-62; [19]): > 50.1 µM
TGI (UACC-62; read-out: pTGI (converted)): 35.5 µM
GI50 (RXF 393 [5]; read-out: GI50): 9.33 µM
CC50 (RXF 393 [5]; [18]): > 50 µM
TGI (RXF 393 [5]; read-out: TGI): > 50 µM
GI50 (RXF 393 [5]; read-out: pGI50 (converted)): 9.33 µM
CC50 (RXF 393 [5]; [19]): > 50.1 µM
TGI (RXF 393 [5]; read-out: pTGI (converted)): > 50.1 µM
growth at 0.005 µM (NCI-H460): 100%
growth at 0.005 µM (SW-620 [6]): 97%
growth at 0.005 µM (SNB-75): 75%
growth at 0.005 µM (LOX IMVI): 98%
growth at 0.005 µM (M14 [7]): 89%
growth at 0.005 µM (SK-MEL-2): 102%
growth at 0.005 µM (IGROV-1): 111%
growth at 0.005 µM [8]: 95%
growth at 0.05 µM (HOP-92): 82%
growth at 0.05 µM (NCI-H23 [9]): 102%
growth at 0.05 µM (HCT-116): 98%
growth at 0.05 µM (SW-620 [10]): 91%
growth at 0.05 µM (SK-MEL-28): 106%
growth at 0.05 µM (SK-OV-3 [11]): 107%
growth at 0.05 µM (RXF 393 [12]): 92%
growth at 0.5 µM (HL-60(TB)): 60%
growth at 0.5 µM (NCI-H23 [13]): 95%
growth at 0.5 µM (HCT-15): 90%
growth at 0.5 µM (TK-10 [14]): 89%
growth at 5 µM (COLO 205): 54%
growth at 5 µM (KM12 [15]): 46%
growth at 5 µM (SW-620 [16]): 37%
growth at 5 µM (MDA-MB-435): 57%
growth at 5 µM (UACC-257): 62%
growth at 5 µM (OVCAR-8): 92%
growth at 5 µM (SK-OV-3 [17]): 44%
growth at 5 µM (CAKI-1): 80%
growth at 5 µM (MCF7): 12%
growth at 5 µM (BT-549): -5%
growth at 50 µM (CCRF-CEM): 7%
growth at 50 µM (NCI-H322M): 37%
growth at 50 µM (NCI-H522): -16%
